Data set [1] in a line: Induction of NO release from the compound in phosphate buffer at pH 7.4 at 0.1 mM incubated for 15 to 300 mins measured every 15 mins for 120 mins and every 30 mins for remaining time by Griess assay. Type of data set: physicochemical. Particulars: pH 7.4, 100 µM. In a few lines:
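Compound at 0.1 mM in PBS pH 7.4 containing 2% DMSO and 5.0 mM L-cysteine, incubated at 37 °C for 15–300 min. Sampled every 15 min up to 120 min, then every 30 min. Samples (2 mL) mixed with Griess reagent, 37 °C 10 min, absorbance at 540 nm. NO quantified against nitrite standards; means per time point.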
(Griess reagent forms a coloured azo dye with nitrite.)

A short description of data set [2]: Antiplatelet activity in rabbit platelet rich plasma assessed as inhibition of ADP-induced aggregation at 1 mM treated for 5 mins before ADP challenge by turbidimetry. Type of data set: functional. Particulars: Oryctolagus cuniculus. In a few lines:
(§1)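 Rabbit PRP (low-speed spin 500 rpm 10 min; PPP from 3000 rpm 10 min as reference) pre-treated in duplicate with vehicle, reference drug or compound for 5 min, then ADP 10 µM final at 37 °C for 5 min. Aggregation followed by optical density (Born turbidimetry). % inhibition versus vehicle-treated ADP-exposed controls; IC50 by nonlinear regression, top concentration 1.0 mM. Mean ± S.D., n = 4.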

Data set [3] is described as follows: Aqueous solubility of the compound. To be noted: buffer. In kind it is physicochemical.
Data set [4] in a line: Antiplatelet activity in rabbit platelet rich plasma assessed as inhibition of ADP-induced aggregation treated for 5 mins before ADP challenge by turbidimetry. To be noted: Oryctolagus cuniculus. In kind it is functional. The gist of the method:
as §1

Data set [5] in a line: Antiplatelet activity in rabbit platelet rich plasma assessed as inhibition of ADP-induced aggregation at 1 mM treated for 5 mins before ADP challenge by turbidimetry in presence of endogenous NO scavenger hemoglobin. In kind it is functional. Particulars: Oryctolagus cuniculus. In a few lines: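 Rabbit PRP exposed to compound at 1.0 mM for 5 min at 37 °C together with hemoglobin 20 µM (NO scavenger), then challenged with ADP 10 µM. Aggregation monitored turbidimetrically. Inhibition relative to vehicle-treated ADP-exposed controls. Mean ± SD from several independent experiments; Student's t test.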

Broadly, the inhibition is the share of the control response that was lost under treatment. One may read the IC50 as the concentration at which inhibition is half-maximal. `CCCCC(OC(=O)CN(CC)CC)c1ccccc1C(=O)Oc1ccc(/C=C/C(=O)NCCO[N+](=O)[O-])cc1OC.Cl` (centres undefined): the Activity in data set [1] was found to be 0.057 µg/mL. For the same compound, the inhibition at 1000 µM stood at 83% in data set [2] and 54.4% in data set [5]. Also, the solubility result in data set [3] was “soluble”. For the same compound, the IC50 in data set [4] was found to be 54.4 µM.

Turning to `CCCCC(OC(=O)CN1CCCCC1)c1ccccc1C(=O)Oc1ccc(/C=C/C(=O)NCCO[N+](=O)[O-])cc1.Cl` (centres undefined), the inhibition at 1000 µM in data set [2] came out at 82.4%. Besides, the solubility result in data set [3] was “soluble”.

Regarding `COc1cc(/C=C/C(=O)NCCO[N+](=O)[O-])ccc1O`, the inhibition at 1000 µM in data set [2] amounted to 51.3%.

Turning to `CCCCC(OC(=O)CN1CCCCC1)c1ccccc1C(=O)Oc1ccc(/C=C/C(=O)NCCO[N+](=O)[O-])cc1OC.Cl` (centres undefined), the Activity in data set [1] was found to be 0.06 µg/mL. For the same compound, in data set [2], the inhibition at 1000 µM is 83%. In addition, the 50% inhibitory concentration (IC50) in data set [4] was 39.4 µM.

In the case of `CCCCC1OC(=O)c2ccccc21` (racemic) [RAC-3-N-BUTYLPHTHALIDE], in data set [2], the inhibition at 1000 µM is 67.8%.

On to `CCCCC(OC(C)=O)c1ccccc1C(=O)Oc1ccc(/C=C/C(=O)NCCO[N+](=O)[O-])cc1` (centres undefined), for which the Activity in data set [1] turned out to be 0.022 µg/mL.

`CC(=O)Oc1ccccc1C(=O)O` [ASPIRIN]: the inhibition at 1000 µM in data set [2] was 68.5%.

As to `CCCCC(OC(C)=O)c1ccccc1C(=O)Oc1ccc(/C=C/C(=O)NCC(C)O[N+](=O)[O-])cc1OC` (centres undefined), the Activity in data set [1] amounted to 0.027 µg/mL.

For `CCCCC(OC(=O)CN1CCOCC1)c1ccccc1C(=O)Oc1ccc(/C=C/C(=O)NCCO[N+](=O)[O-])cc1.Cl` (centres undefined), in data set [1], the Activity is 0.043 µg/mL.

For `CCCCC(OC(=O)CN(CC)CC)c1ccccc1C(=O)O` (centres undefined), the inhibition at 1000 µM in data set [2] is 67.2%.

Take `CCCCC(OC(=O)CN(CC)CC)c1ccccc1C(=O)Oc1ccc(/C=C/C(=O)NCCCO[N+](=O)[O-])cc1.Cl` (centres undefined): the inhibition at 1000 µM in data set [2] stood at 82.1%. In data set [3], the solubility entry is listed as “soluble”.
